Data on one compound can be found in ChEMBL document CHEMBL4024754, “Development of Potent, Protease-Resistant Agonists of the Parathyroid Hormone Receptor with Broad β Residue Distribution” (J Med Chem, 2017).

Active and inactive are the calls of the source. The rule behind the calls is not given here. Numbered stars: 1 amine (or outer) side, 2 acyl side, 3 side chain; on linkers, the order of the positions; unused ones are H or OH. Square brackets hold non-standard residues; d marks the D form. Peptide text beside a SMILES is read from it. * marks the point of attachment. NH(1S,2S-2-CONH2-cPent) = NC(=O)[C@H]1CCC[C@@H]1N*; ACPC(1S,2S) = N[C@H]1CCC[C@@H]1C(=O)*; X1 = O=C([C@H]1CCC[C@@H]1N[*:1])[*:2]; X2 = O=C([C@H]1CNC[C@@H]1N[*:1])[*:2]; hArg = N=C(N)NCCCC[C@H](N)C(=O)O; Aib = CC(C)(N)C(=O)O

Data set [1] concerns the target T1, Parathyroid hormone/parathyroid hormone-related peptide receptor (Homo sapiens) (UniProt Q03431).
T1 sequence (whole entry): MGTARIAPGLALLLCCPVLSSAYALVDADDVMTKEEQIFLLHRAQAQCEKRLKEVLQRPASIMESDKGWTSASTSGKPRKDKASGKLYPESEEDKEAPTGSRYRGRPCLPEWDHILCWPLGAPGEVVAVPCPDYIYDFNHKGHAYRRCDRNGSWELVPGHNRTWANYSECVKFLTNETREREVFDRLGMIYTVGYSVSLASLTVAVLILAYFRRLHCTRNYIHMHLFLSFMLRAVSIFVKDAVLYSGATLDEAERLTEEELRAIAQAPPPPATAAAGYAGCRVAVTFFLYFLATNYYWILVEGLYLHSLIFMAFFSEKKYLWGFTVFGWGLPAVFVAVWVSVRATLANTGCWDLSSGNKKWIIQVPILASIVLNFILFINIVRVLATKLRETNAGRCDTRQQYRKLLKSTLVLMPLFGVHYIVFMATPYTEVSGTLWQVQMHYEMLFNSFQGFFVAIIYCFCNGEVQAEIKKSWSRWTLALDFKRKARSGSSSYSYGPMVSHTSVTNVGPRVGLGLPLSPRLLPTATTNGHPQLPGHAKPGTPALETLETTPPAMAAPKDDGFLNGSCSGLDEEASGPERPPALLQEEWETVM
Nature of the data set: Agonist activity at human PTH1 receptor expressed in human GP2.3 cells assessed as induction of cAMP after 12 to 20 mins by luciferase reporter gene assay relative to PTH(1 to 34 residues)-NH2. The class given is functional, cell-based. For orientation: In a reporter assay the amount or activity of a reporter protein is the signal.

Data set [2] deals with T1, Parathyroid hormone/parathyroid hormone-related peptide receptor (Homo sapiens). Nature of the data set: Agonist activity at human PTH1 receptor expressed in human GP2.3 cells assessed as induction of cAMP at 0.1 to 100 nM preincubated with SGF for 4 hrs followed by compound transfer to GP2.3 cells by luciferase reporter gene assay. The class given is functional, cell-based. In outline:
(§1)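 Peptide at 200 μM (from 1 mM stock in 10 mM acetic acid) incubated at 37 °C in fresh SGF (NaCl, porcine pepsin, HCl, pH ~1.2). Quenched by 10× PBS to neutral pH (40 μM). Duplicate reactions. Intact peptide measured by RP-HPLC peak area. For bioactivity, samples diluted into CO2-independent medium and added to luciferin-loaded GP2.3 cells at 100 nM−0.1 nM final.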

Data set [3] shares this target. Nature of the data set: Agonist activity at human PTH1 receptor expressed in human GP2.3 cells assessed as induction of cAMP at 0.1 to 100 nM preincubated with SIF for 10 mins followed by compound transfer to GP2.3 cells by luciferase reporter gene assay. The class given is functional, cell-based. In outline: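 Simulated intestinal fluid containing pancreatin, pH 6.8, prepared fresh and kept at 37 °C. Peptide incubated in it as for gastric fluid. Quenched 1:1 with 50% acetonitrile/1% TFA. Quenched samples serially diluted in CO2-independent medium and applied to luciferin-preloaded GP2.3 cells at 100−0.1 nM final. Luminescence read. Two technical replicates.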

A short description of data set [4]: Half life in Sprague-Dawley rat kidney homogenates at 12 uM by HPLC-MS analysis. It counts as ADME, tissue-based. The essentials: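 Kidney homogenate (2.5 mg protein/mL, pH 7.4 Tris) spiked with peptide at 50 μg/mL (~12 μM), 37 °C, sampled 0−120 min. […] C18 UHPLC–Orbitrap MS quantified via y32 ion area ratio against calibration standards. Exponential decay fit, mean ± SD of two replicates.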

A further data set deals with pepsin. Nature of the data set: Stability in simulated gastric fluid assessed as pig pepsin-mediated proteolysis by measuring half life at 40 uM by RP-HPLC analysis. The class given is ADME, Sus scrofa. The note with it: simulated gastric fluid with pig pepsin. The essentials: as §1
Data set [5] deals with T1, Parathyroid hormone/parathyroid hormone-related peptide receptor (Homo sapiens). Briefly: Agonist activity at human PTH1 receptor expressed in human GP2.3 cells assessed as induction of cAMP at 0.1 to 100 nM preincubated with protease activity quenched SIF followed by compound transfer to GP2.3 cells by luciferase reporter gene assay. It counts as functional, cell-based. The essentials:
(§2)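 Control samples: simulated gastric fluid neutralized with 10× PBS, or intestinal fluid mixed with acetonitrile/TFA quench solution, before adding peptide. Gastric controls held up to 4 h. Then diluted and tested on luciferin-loaded GP2.3 cells at 100−0.1 nM final, alongside freshly prepared peptide.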

Another data set has as its system Blood. Nature of the data set: Drug level in CD1 mouse blood at 20 nmol/kg, sc measured up to 2 hrs. The class given is ADME, organism-based. The note with it: in vivo. In outline: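 Female CD1 mice, n = 5, 20 nmol/kg subcutaneously in citrate/NaCl/Tween-80 vehicle, pH 5.0. 2 μL serum from timed bleeds, mixed with CO2-independent medium, added to GP2.3 cells. Luminescence converted to peptide concentration via a standard curve.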

For data set [6], the target named is T1, Parathyroid hormone/parathyroid hormone-related peptide receptor (Homo sapiens). Nature of the data set: Agonist activity at human PTH1 receptor expressed in human GP2.3 cells assessed as induction of cAMP at 12 uM preincubated with Sprague-Dawley rat kidney homogenates for 60 mins followed by compound transfer to GP2.3 cells measured after 12 to 20 mins by luciferase reporter gene assay. The class given is functional, cell-based. In outline:
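Female Sprague-Dawley rat kidney homogenate (50 mM Tris-HCl pH 7.4, 2000g supernatant). 1 mM peptide stock diluted 1:85 (~12 μM), incubated at indicated times. Quenched 1:1 with acetonitrile/TFA solution, diluted to 1000−1 nM, and added 1:10 to GP2.3 cells preincubated 30 min with 0.5 mM D-luciferin. Sigmoidal variable-slope fit. Two replicates.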

Data set [7] has the same target. Nature of the data set: Agonist activity at human PTH1 receptor expressed in human GP2.3 cells assessed as induction of cAMP at 0.1 to 100 nM preincubated with protease activity quenched SGF up to 4 hrs followed by compound transfer to GP2.3 cells by luciferase reporter gene assay. It counts as functional, cell-based. The essentials: as §2
Data set [8] has the same target. Briefly: Displacement of [125I]-PTH(1 to 34 residues) from R0 state of human PTHR1 expressed in African green monkey COS7 cell membranes incubated for >1 hr in presence of GTPgammaS by gamma radiation method.
Data set [9] is described as follows: Drug metabolism in Sprague-Dawley rat kidney homogenates assessed as protease-mediated metabolite formation at 12 uM after 4 hrs by MALDI-TOF-MS analysis. The note with it: tissue homogenate. It counts as ADME, tissue-based. The essentials: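 Perfused female Sprague-Dawley kidney homogenate in 50 mM Tris-HCl pH 7.4, diluted to 2.5 mg protein/mL. Peptide spiked at 50 μg/mL (~12 μM) and incubated at 37 °C. Timed samples quenched with equal volume 1% TFA, centrifuged, dried, reconstituted in 0.1% formic acid, mixed with DHB matrix. Fragments identified by MALDI-TOF MS.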

The subject of data set [10] is Mus musculus. Briefly: In vivo induction of excessive bloodstream calcium concentration in CD1 mouse at 20 nmol/kg, sc after 2 hrs by Ca2+/pH analyzer. It counts as organism-based. In outline:
(§3)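 Female CD1 mice (9−12 weeks), n = 5, given 20 nmol/kg subcutaneously in 10 mM citrate/150 mM NaCl/0.05% Tween-80, pH 5.0. Tail vein blood taken before and at times after dosing. Ca2+ measured by Ca2+/pH analyzer. One-way ANOVA with Dunnett's test vs vehicle. Mean ± SEM.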

In data set [11] the target is T2, Parathyroid hormone/parathyroid hormone-related peptide receptor (Homo sapiens, UniProt Q03431).
T2 sequence (Q03431 whole entry): T1 sequence (whole entry)
Briefly: Agonist activity at human PTH1 receptor expressed in human GP2.3 cells assessed as induction of cAMP after 12 to 20 mins by luciferase reporter gene assay. The class given is functional, cell-based. Conditions: read-out: EC50.

Data set [12] concerns Mus musculus. Nature of the data set: In vivo induction of excessive bloodstream calcium concentration in CD1 mouse at 20 nmol/kg, sc up to 2 hrs by Ca2+/pH analyzer. The class given is organism-based. In outline:
as §3

Broadly, the half-life is the time in which the quantity being followed falls by half. For orientation: EC50 means the concentration that produces a half-maximal response. As to `CSCC[C@H](NC(=O)[C@H]1CCC[C@@H]1NC(=O)[C@H](CCC(N)=O)NC(=O)[C@H]1CCC[C@@H]1NC(=O)[C@H](CCC(=O)O)NC(=O)C(C)(C)NC(=O)[C@@H](NC(=O)[C@H]1CCC[C@@H]1N)C(C)C)C(=O)N[C@@H](Cc1cnc[nH]1)C(=O)N[C@@H](CCC(N)=O)C(=O)N[C@@H](CCCCNC(=N)N)C(=O)N[C@@H](C)C(=O)N[C@@H](CCCCN)C(=O)N[C@H]1CCC[C@@H]1C(=O)N[C@@H](CC(C)C)C(=O)N[C@@H](CC(N)=O)C(=O)N[C@@H](CO)C(=O)N[C@H]1CCC[C@@H]1C(=O)N[C@@H](CCCNC(=N)N)C(=O)N[C@@H](CCCNC(=N)N)C(=O)N[C@H](C(=O)N[C@H]1CNC[C@@H]1C(=O)N[C@@H](Cc1c[nH]c2ccccc12)C(=O)N[C@@H](CC(C)C)C(=O)N[C@@H](CCCNC(=N)N)C(=O)N[C@H]1CNC[C@@H]1C(=O)N[C@@H](CCCCN)C(=O)N[C@@H](CC(C)C)C(=O)N[C@@H](CCC(N)=O)C(=O)N[C@H]1CCC[C@@H]1C(=O)N[C@H](C(=O)N[C@@H](Cc1cnc[nH]1)C(=O)N[C@@H](CC(N)=O)C(=O)N[C@H]1CCC[C@@H]1C(N)=O)C(C)C)C(C)C` ({ACPC(1S,2S)}-V[Aib]E[X1]Q[X1]MHQ[hArg]AK[X1]LNS[X1]RRV[X2]WLR[X2]KLQ[X1]VHN-{NH(1S,2S-2-CONH2-cPent)}), the fold change (FC) in data set [1] lay in the range of 7.1 to 9.5. Also, the result in data set [2], in [3], in [5], in data set [6] and in [7] was Active. For the same compound, in [4], the half-life at 12 µM amounted to 0.517 h. Further, the half-life at 40 µM in the data set on pepsin was 4 h. Besides, in the data set with Blood, the Drug uptake result was “Not Active”. Moreover, in data set [8], the inhibition entry was “Active”. Also, in data set [9], the Drug metabolism result is “Metabolite_Notdetected”. Further, the Activity result with Mus musculus [10] was “Non-Toxic”; with Mus musculus [12], “Toxic”. Besides, the EC50 in data set [11] is 0.48 to 0.78 nM.
